Compound activity deposited in PubChem BioAssay by several laboratories.
Ins promoter up – insulin promoter activators in MIN6 cells, imaging, high-content screening, mouse beta cells; z-score at 5 µM; 0.3% of 190,000 active; MIN6 insulin promoter-GFP reporter; stronger effect = higher value;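 active = z-score above 3 at 5 µM with at least 500 cells counted in the well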
PERK inhibitor – block of dimerizer-induced PERK translation repression, primary screen, PERK inhibitor project, CHO PERK-DD cells, SEAP luminescence, HTS; AID 1416, 2008; 0.17% of 220,000 active; inhibition, % at 5.6 µM; CHO PERK-DD fusion, SEAP luminescence translation reporter; Eukaryotic translation initiation factor 2-alpha kinase 3 (Homo sapiens), Q9NZJ5;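 active = inhibition above the mean inhibition of all tested compounds plus 3 SD, set separately per screening campaign, cut at about 2.9% in these data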;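 also: PERK kinase domain activated by AP20187 dimerizer at 100 nM; 0% = DMSO with dimerizer and 100% = rapamycin at 8.4 µM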
Target sequence (Q9NZJ5 whole entry, looked up, the tested form may be a part): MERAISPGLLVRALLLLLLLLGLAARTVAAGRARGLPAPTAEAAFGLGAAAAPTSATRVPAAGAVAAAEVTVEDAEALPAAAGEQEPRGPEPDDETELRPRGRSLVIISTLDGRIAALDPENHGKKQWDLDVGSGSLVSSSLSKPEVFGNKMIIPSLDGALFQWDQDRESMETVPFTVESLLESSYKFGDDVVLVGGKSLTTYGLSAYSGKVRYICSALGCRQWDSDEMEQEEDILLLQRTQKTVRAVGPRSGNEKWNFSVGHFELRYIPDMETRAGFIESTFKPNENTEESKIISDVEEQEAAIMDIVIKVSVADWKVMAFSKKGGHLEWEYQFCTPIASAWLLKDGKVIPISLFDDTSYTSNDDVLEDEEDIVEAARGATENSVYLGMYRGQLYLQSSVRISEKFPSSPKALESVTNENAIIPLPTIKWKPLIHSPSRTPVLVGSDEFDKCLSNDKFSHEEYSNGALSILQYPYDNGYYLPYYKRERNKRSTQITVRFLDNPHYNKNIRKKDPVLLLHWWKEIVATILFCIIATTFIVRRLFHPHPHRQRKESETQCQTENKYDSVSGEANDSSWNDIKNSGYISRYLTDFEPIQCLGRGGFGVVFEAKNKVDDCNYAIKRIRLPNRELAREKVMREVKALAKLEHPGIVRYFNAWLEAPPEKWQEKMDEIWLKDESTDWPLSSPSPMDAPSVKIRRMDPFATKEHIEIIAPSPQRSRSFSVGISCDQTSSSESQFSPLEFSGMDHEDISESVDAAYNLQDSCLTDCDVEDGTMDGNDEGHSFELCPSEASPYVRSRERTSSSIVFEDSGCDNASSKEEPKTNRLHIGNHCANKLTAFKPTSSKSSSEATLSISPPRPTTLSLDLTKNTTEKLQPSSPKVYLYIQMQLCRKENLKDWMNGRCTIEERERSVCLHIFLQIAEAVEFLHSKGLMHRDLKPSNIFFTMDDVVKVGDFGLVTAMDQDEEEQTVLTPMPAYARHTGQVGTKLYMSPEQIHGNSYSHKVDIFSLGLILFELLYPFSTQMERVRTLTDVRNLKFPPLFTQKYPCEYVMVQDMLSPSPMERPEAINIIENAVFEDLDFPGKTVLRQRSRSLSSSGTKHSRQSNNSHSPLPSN
Autophagy HCS – autophagy modulators in MEF cells, primary screen, imaging, high-content, MEF GFP-LC3; MEF GFP-LC3 puncta imaging; test concentration mostly 10 µM; calls only at 10 µM (by protocol); 0.98% of 190,000 active; AID 463193, 2010;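 active = percentage of spot-positive cells more than 3 SD above its plate mean, without a fluorescence outlier flag or 80% toxicity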;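 also: spot-positive cell cutoff set from DMSO-treated cells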
Insulin prom inh – inhibitors of insulin promoter-driven GFP, primary screen, imaging, TRM-6 cells (human fetal islet line), eGFP reporter, cell count; reporter expression induced with tamoxifen; inhibition, % at 2 µM; 0.9% of 130,000 active; AID 1273, 2008;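 active = inhibition above the mean plus 3 SD, with well images judged a real hit on visual review, cut at about 60% in these data, passing the limit was not always enough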
Dynein transport – inhibitors of GR-EGFP nuclear translocation, primary screen, dynein cargo transport inhibitor project, imaging, high-content, 3617.4 mouse cells | test concentration mostly 20 µM; stimulated with dexamethasone, 1 µM; stronger effect = lower value | z-score, hits read low | 0.47% of 220,000 active | AID 1381, 2008;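 active = plate z-score of nuclear minus cytoplasmic receptor signal below a set negative limit, without overly bright fluorescence or cell loss, cut at about -3.5 in these data, passing the limit was not always enough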;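 also: z-score of nuclear minus cytoplasmic ring GR-EGFP intensity difference per well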
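Buffer or medium: tet-free, stripped-serum medium; Also added: dexamethasone, 1.0 µM final; Technique: high-content fluorescence imaging after fixation; Times: 48 h induction, 1 h compound, 30 min dex at 37 °C; Read-out: per-cell GR-EGFP intensity, nucleus versus surrounding cytoplasmic ring, well-averaged.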
* = called active by the depositor; i = inactive; u = inconclusive; x = not tested or not shown; + = active, no number. Shown are actives, neighbours in structure and some others; about 2.1% of the full set was active somewhere.

SMILES	Ins promoter up	PERK inhibitor	Autophagy HCS	Insulin prom inh	Dynein transport
Cn1c(/C(C#N)=C/c2ccc(-c3ccc(S(N)(=O)=O)cc3)o2)nc2ccccc21	x	-1	+	4	6.2
CC(Sc1nnnn1-c1ccc(Cl)cc1)C(=O)NCC(=O)Nc1ccc(F)c(F)c1F (stereo not given)	0.91	0	i	-47	-0.47
Cc1nc(NC(=O)COC(=O)CCS(=O)(=O)c2ccccc2Cl)c(Cl)cc1Cl	4.2*	0	i	-21	-2.4
CN1CCN(CCCNC(=O)c2ccc(/C=C3\Sc4ccccc4N(Cc4ccc(F)cc4)C3=O)cc2)CC1	x	0	i	-23	-0.18
Cc1cccc(OC2CCN(Cc3nc(CC4CC4)no3)CC2)c1	0.3	3.0*	i	x	-0.0043
Cc1csc2c(SCC(=O)NNC(=O)C(Cl)Cl)ncnc12	-0.08	3.1*	x	x	-0.067
CC(C(=O)Nc1ccc2c(c1)OCCO2)N(C)Cc1c(F)cccc1Cl (stereo not given)	-0.29	0	+	x	-0.93
O=S(=O)(c1cnc(Cl)c(Cl)c1)N1CCc2ccccc21	-1.2	0	x	x	-4.3*
CN(C)CCNc1oc(COc2ccc(-c3ccccc3)cc2)nc1C#N	-1.2	-1	+	31	3
O=C(Cn1c2ccccc2c(=O)c2ccccc21)N/N=C/c1cc([N+](=O)[O-])ccc1N1CCCCC1	-0.53	1	+	x	-0.33
Cc1ccc([N+](=O)[O-])cc1S(=O)(=O)N1CCNCC1	-0.34	2	i	-5	-0.36
CC(=O)NC(C)C(=O)OCC(=O)Nc1ccc(Br)cc1 (stereo not given)	1.8	0	i	89*	4.9
CCCC(=O)Nc1sc(C)c(C)c1C(=O)Nc1cccc(C)c1	-0.09	0	i	35	0.49
Cc1ccc(S(=O)(=O)N2CCC(c3nc4c(nnn4Cc4ccccc4)c(=O)[nH]3)CC2)cc1	-0.71	0	+	x	0.88
CC(C)(C)n1nc2c(c1NC(=O)c1ccccc1F)CS(=O)C2 (stereo not given)	1.1	1	+	x	0.22
CCOc1cc(NC(=O)c2cnccn2)c(OCC)cc1NC(=O)c1cccc(F)c1	0.08	1	+	-19	1.3
COc1ccc(CNC(=O)C(c2ccncc2)N(C(=O)Cc2cccs2)c2ccccc2)cc1 (stereo not given)	-0.48	1	i	x	-0.2
O=S(=O)(Nc1nc2ccccc2nc1N1CCN(c2ccccc2F)CC1)c1ccc(Cl)cc1	x	0	i	58	0.28
O=C(COc1ncnc2ccccc12)NCCCN1CCCC1=O	0.62	1	i	x	-0.2
CC(C)C1C(C#N)=C(N)Oc2n[nH]c(-c3ccc4ccccc4c3)c21 (stereo not given)	x	-1	+	-10	-0.19
Cc1cc(=O)[nH]c(-c2ccccc2OC(F)(F)F)n1	x	2	x	x	-0.53
CCOC(=O)N1CCN(C(=O)c2ccc(OC(C)=O)cc2)CC1	-0.33	0	i	-43	2.1
Cc1ccc(CNC(=O)C2CC(=O)N(c3ccc(OCC(=O)N4CCCC4)cc3)C2)cc1 (stereo not given)	0.15	0	i	38	0.55
CCC(O)(c1ccc(OC)cc1)C(CN1CCOCC1)c1ccccc1 (stereo not given)	-0.29	0	i	x	-1.1
CCC1=NN(C(=O)Cc2ccc([N+](=O)[O-])cc2)C(O)(C(C)(C)C)C1 (stereo not given)	-0.2	0	+	-44	0.072
SMILES	Ins promoter up	PERK inhibitor	Autophagy HCS	Insulin prom inh	Dynein transport
O=C(CSc1nnc(-c2ccccc2O)o1)Oc1ccc(OCc2ccccc2)cc1	x	2	+	x	0.94
CCCN1C(=O)/C(=C\C=C2\N(CC)c3ccccc3C2(C)C)SC1=S	x	1	+	x	-1.9
COc1ccccc1-c1nc(-c2ccncc2)no1	-0.2	1	i	18	-0.35
CC(/C=N/NC(=O)Cc1cccn1C)=C\c1ccccc1	0.07	1	i	75*	-0.6
COC(=O)c1ccc(OCCOc2ccc(C(=O)OC)cc2)cc1	x	3.5*	i	-21	-1
O=C(C[n+]1ccccc1)Nc1ccc(Oc2ccccc2)cc1	0.12	2	i	x	1.1
COc1ccc(NC(=O)Cn2c(=O)n(CC(=O)NCc3ccco3)c(=O)c3ccccc32)cc1	x	1	i	-7	-1
CCOc1ccc(S(=O)(=O)N2c3ccccc3CC2C)cc1 (stereo not given)	u	0	+	-257	0.2
CCOC(=O)c1sc2nc(C)nc(NCCc3ccccn3)c2c1C	-0.6	0	i	94*	-0.93
CCC1ON(c2ccccc2)C2c3nc4ccccc4n3CC12 (stereo not given)	0	x	x	x	0.092
O=C1COc2ccc(N3C(=O)C=CC3=O)cc2N1	0.29	0	i	x	-4*
COc1ccc(-c2nc(-c3cccc([N+](=O)[O-])c3O)cc(=O)o2)cc1OC	-0.13	1	i	-26	0.71
CCOCC(=O)Nc1ccc(OCc2ccccc2)cc1	0.27	0	+	x	-0.87
O=C(Nc1ccc(OC(F)F)c(Cl)c1)Nc1ccc2c(c1)OCO2	0.15	-1	i	i	-0.1
COc1ccc(CN2C3CCCC2CC(NC(=O)Nc2cccc(C)c2)C3)cc1 (stereo not given)	-0.78	-1	i	10	-1.5
CC(/C=C1\N=C(SCc2ccccc2)SC1=O)=C\c1ccccc1	-0.01	1	i	19	-0.044
CC(C)(C)CC(=O)NCc1ccc(F)cc1	-0.26	0	i	73*	2.6
COc1ccc2c(c1)O/C(=C\c1sccc1C)C2=O	-0.25	0	i	-26	-0.071
O=C(CN1C(=O)C2CC=CCC2C1=O)Nc1ccc(S(=O)(=O)N2CCOCC2)cc1 (stereo not given)	0.01	1	i	73*	1.2
Cc1ccc(Cc2nnc3n(-c4ccccc4)nc(C(=O)c4ccccc4)n3c2=O)cc1	x	-1	i	0	0.11
CC1CCC(n2c(=S)[nH]c3ccccc3c2=O)CC1 (stereo not given)	0.49	1	i	80*	-0.7
COc1ccc(N(CC(=O)NCc2ccccc2)C(=O)Cn2nnc(-c3ccccc3F)n2)cc1OC	-1.1	0	i	x	0.1
CC(C)(C)c1ccc(C(=O)Oc2ccccc2CCC(=O)O)cc1	0.01	3.4*	x	x	0.79
Cc1noc(NS(=O)(=O)c2ccc(NC(=O)Nc3ccc(Cl)c(Cl)c3)cc2)c1C	1	1	i	75*	-0.63
O=C(NCc1cccnc1)c1ccc(-c2ccc(Cl)cc2)o1	0.1	1	i	x	-0.42
O=C(NNc1ccc(Cl)cc1)c1c(F)cccc1Cl	-0.56	0	x	x	-0.76
CC(C)C(NC=C1C(=O)OC(C)(C)OC1=O)C(=O)O (stereo not given)	0.69	0	i	4	-0.021
